Data: ChEMBL document CHEMBL3243962, “Antileukemic activity of derivatives of 1,2-dimethyl-3,4-bis(hydroxymethyl)-5-phenylpyrrole bis(N-methylcarbamate)” (J Med Chem, 1979)

Assays:
Mus musculus [1] = assay: Toxicity in mouse P388 cells allografted CD2F1 mouse assessed as mouse survival at 3.75 mg/kg, ip of total 9 doses starting 24 hrs post tumor inoculation measured on day 5 of inoculation relative to control; format: organism-based; design: dose 3.75 mg/kg, route intraperitoneal; conditions: in vivo
Summary of the method: (§1)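 Male CD2F1 mice bearing ip P388 leukemia (6×10^6 cells) were dosed ip with nine daily doses in distilled water–Tween 80 suspension, starting 24 h after inoculation. Survivors per group of 6 were counted on day 5, i.e. 4 days after the first dose. Body-weight change of treated minus control mice was also recorded.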

P388 [2] = assay: Antitumor activity against mouse P388 cells allografted in CD2F1 mouse assessed as increase in mouse survival at 1.88 mg/kg, ip of total 9 doses starting 24 hrs post tumor inoculation measured on day 5 of inoculation relative to control; format: functional; conditions: route intraperitoneal
Summary of the method: (§2)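 Male CD2F1 mice inoculated ip with 6×10^6 P388 leukemia cells. Dosing was ip as a suspension in distilled water–Tween 80, nine daily doses starting 24 h after inoculation. Activity was read as median survival time of treated vs control mice (% T/C); % T/C ≥ 120 was considered significant. Groups were 6 mice.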

Mus musculus [3] = assay: Toxicity in mouse P388 cells allografted CD2F1 mouse assessed as body weight loss at 30 mg/kg, ip of total 9 doses starting 24 hrs post tumor inoculation measured on day 5 of inoculation relative to control; format: organism-based; design: dose 30 mg/kg, route intraperitoneal; conditions: in vivo
Summary of the method: (§3)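 Male CD2F1 mice inoculated ip with 6×10^6 P388 leukemia cells. Compounds given ip as distilled water–Tween 80 suspension, nine daily doses starting 24 h after inoculation; six mice per dose group. Treated-minus-control body-weight change (T − C) and toxicity-day survivors recorded on day 5 (4 days after first dose).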

Mus musculus [4] = assay: Toxicity in mouse P388 cells allografted CD2F1 mouse assessed as body weight loss at 3.75 mg/kg, ip of total 9 doses starting 24 hrs post tumor inoculation measured on day 5 of inoculation relative to control; format: organism-based; design: dose 3.75 mg/kg, route intraperitoneal; conditions: in vivo; summary of the method: as §3
Mus musculus [5] = assay: Toxicity in mouse P388 cells allografted CD2F1 mouse assessed as mouse survival at 1.88 mg/kg, ip of total 9 doses starting 24 hrs post tumor inoculation measured on day 5 of inoculation relative to control; format: organism-based; design: dose 1.88 mg/kg, route intraperitoneal; conditions: in vivo; summary of the method: as §1
P388 [6] = assay: Antitumor activity against mouse P388 cells allografted in CD2F1 mouse assessed as increase in mouse survival at 7.5 mg/kg, ip of total 9 doses starting 24 hrs post tumor inoculation measured on day 5 of inoculation relative to control; format: functional; conditions: route intraperitoneal; summary of the method: as §2
Mus musculus [7] = assay: Toxicity in mouse P388 cells allografted CD2F1 mouse assessed as mouse survival at 15 mg/kg, ip of total 9 doses starting 24 hrs post tumor inoculation measured on day 5 of inoculation relative to control; format: organism-based; design: dose 15 mg/kg, route intraperitoneal; conditions: in vivo; summary of the method: as §1
Mus musculus [8] = assay: Toxicity in mouse P388 cells allografted CD2F1 mouse assessed as mouse survival at 7.5 mg/kg, ip of total 9 doses starting 24 hrs post tumor inoculation measured on day 5 of inoculation relative to control; format: organism-based; design: dose 7.5 mg/kg, route intraperitoneal; conditions: in vivo; summary of the method: as §1
Mus musculus [9] = assay: Toxicity in mouse P388 cells allografted CD2F1 mouse assessed as body weight loss at 15 mg/kg, ip of total 9 doses starting 24 hrs post tumor inoculation measured on day 5 of inoculation relative to control; format: organism-based; design: dose 15 mg/kg, route intraperitoneal; conditions: in vivo; summary of the method: as §3
Mus musculus [10] = assay: Toxicity in mouse P388 cells allografted CD2F1 mouse assessed as mouse survival at 30 mg/kg, ip of total 9 doses starting 24 hrs post tumor inoculation measured on day 5 of inoculation relative to control; format: organism-based; design: dose 30 mg/kg, route intraperitoneal; conditions: in vivo; summary of the method: as §1
Mus musculus [11] = assay: Toxicity in mouse P388 cells allografted CD2F1 mouse assessed as body weight loss at 1.88 mg/kg, ip of total 9 doses starting 24 hrs post tumor inoculation measured on day 5 of inoculation relative to control; format: organism-based; design: dose 1.88 mg/kg, route intraperitoneal; conditions: in vivo; summary of the method: as §3
P388 [12] = assay: Antitumor activity against mouse P388 cells allografted in CD2F1 mouse assessed as increase in mouse survival at 15 mg/kg, ip of total 9 doses starting 24 hrs post tumor inoculation measured on day 5 of inoculation relative to control; format: functional; conditions: route intraperitoneal; summary of the method: as §2
Mus musculus [13] = assay: Toxicity in mouse P388 cells allografted CD2F1 mouse assessed as body weight loss at 7.5 mg/kg, ip of total 9 doses starting 24 hrs post tumor inoculation measured on day 5 of inoculation relative to control; format: organism-based; design: dose 7.5 mg/kg, route intraperitoneal; conditions: in vivo; summary of the method: as §3
P388 [14] = assay: Antitumor activity against mouse P388 cells allografted in CD2F1 mouse assessed as increase in mouse survival at 3.75 mg/kg, ip of total 9 doses starting 24 hrs post tumor inoculation measured on day 5 of inoculation relative to control; format: functional; conditions: route intraperitoneal; summary of the method: as §2
P388 [15] = assay: Antitumor activity against mouse P388 cells allografted in CD2F1 mouse assessed as increase in mouse survival at 30 mg/kg, ip of total 9 doses starting 24 hrs post tumor inoculation measured on day 5 of inoculation relative to control; format: functional; conditions: route intraperitoneal; summary of the method: as §2

CNC(=O)OCc1c(COC(=O)NC)c(-c2ccc(-c3ccccc3)cc2)n(C)c1C
Activity (Mus musculus [1]): Non-toxic | T/C (P388 [2]): 135% | Activity (Mus musculus [3]): 3.6 g | Activity (Mus musculus [4]): 1.3 g | Activity (Mus musculus [5]): Non-toxic | T/C (P388 [6]): 144% | Activity (Mus musculus [7]): Non-toxic | Activity (Mus musculus [8]): Non-toxic | Activity (Mus musculus [9]): 3.1 g | Activity (Mus musculus [10]): Non-toxic | Activity (Mus musculus [11]): 0.6 g | T/C (P388 [12]): 153% | Activity (Mus musculus [13]): 2.2 g | T/C (P388 [14]): 144% | T/C (P388 [15]): 144%
